Compound activity: PubChem, several laboratories
Arbovirus anti – antivirals against arbovirus infection. arbovirus infection cell-based antiviral screen. inhibition, % at 10 µM. actives 0.37% (n = 200,000); in the data active = inhibition above about 30%
Yeast growth inh – reduces growth of yeast BB579 in restrictive medium. S. cerevisiae BB579 growth, OD615, 48 h. inhibition, % at 10 µM. actives 0.51% (n = 140,000);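 active = inhibition above a set limit, 3 SD over the mean compound inhibition, cut at about 44% in these data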
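Test system: S. cerevisiae DeaD strain BB579 yeast; Medium: restrictive CSMM-D medium; Compound: one dose, 10 µM compound with 0.25% DMSO; Incubation: 4 h cell preincubation, 48 h compound exposure, 30 °C humidified; Signal: OD at 615 nm; Benchmarks: amphotericin B at 10 µg/mL as positive control.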
Yeast lifespan up – extends the lifespan of yeast. AID 775. S. cerevisiae growth with nicotinamide, OD615; deaD strain in restrictive glucose medium. inhibition of the nicotinamide effect, % at 10 µM. actives 0.68% (n = 130,000);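 active = inhibition above a set limit, placed 3 SD over the median of all compounds, cut at about 26% in these data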;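 also: 0% = nicotinamide-treated wells and 100% = cells grown without nicotinamide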
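Assay system: DeaD-strain S. cerevisiae. Medium: CSMM-D glucose medium, restrictive. Reagent: nicotinamide, 1.5 mM, co-present with compound. Compound: 10 µM single point, 0.25% DMSO. Schedule: culture preincubation 4 h, compound exposure 48 h, both 30 °C. Detection: absorbance at 615 nm.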
Efa HMGR inh – E. faecalis class II HMG-CoA reductase inhibition | purified E. faecalis HMGR, NADPH absorbance 340 nm kinetic | inhibition, % at 10 µM | actives 0.41% (n = 190,000) | AID 1066;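 active = inhibition above a set limit, the median over all tested compounds plus 3 SD, cut at about 9.5% in these data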;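 also: enzyme runs in reverse so mevalonate oxidation gives rising NADPH absorbance; 0% = complete reaction with DMSO and 100% = background rate lacking mevalonate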
Measles CPE – protection of cells from measles virus; actives 1.5% (n = 140,000); protection (pct of control), % at 4 µM; Measles virus-infected cells, CPE protection, absorbance; AID 841; in the data active = protection mostly above about 24%, no sharp cut-off; inactive = mostly below about 26%
Rad51 HR inh – Rad51 (human) homologous recombination inhibition; Q06609; AID 1385; hRad51 DNA strand exchange, fluorescence dequenching; inhibition, % at 10 µM; actives 0.085% (n = 200,000);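 active = inhibition above 40% at the single screening dose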;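 also: 0% = DMSO control wells and 100% = blanks with heterologous ssDNA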
Target sequence (Q06609 whole entry, looked up): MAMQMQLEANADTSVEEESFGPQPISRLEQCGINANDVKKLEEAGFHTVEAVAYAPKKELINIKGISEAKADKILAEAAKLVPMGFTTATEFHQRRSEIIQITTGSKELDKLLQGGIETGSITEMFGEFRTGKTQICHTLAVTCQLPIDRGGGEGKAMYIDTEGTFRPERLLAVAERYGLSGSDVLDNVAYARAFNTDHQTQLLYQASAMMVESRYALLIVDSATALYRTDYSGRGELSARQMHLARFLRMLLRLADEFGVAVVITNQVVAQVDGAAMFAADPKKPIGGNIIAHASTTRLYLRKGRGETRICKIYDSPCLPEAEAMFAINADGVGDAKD
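Material: human Rad51–ssDNA filaments; Probe or stimulus: labelled 47-mer dsDNA for strand exchange; Doses: single 10 µM dose; Incubation: 37 °C 15-min filament assembly, 30-min compound preincubation, 15-min exchange; Technique: FRET fluorescence dequenching, excitation 485 nm, emission 520 nm; Measure: Fluorescence-based percent inhibition, control- and blank-normalised; Benchmarks: plate control and blank wells.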
Starred values were filed as active, the others as inactive; x = no result shown. The list is not random: actives were taken first. Their share in the collection is about 2.4%.

SMILES	Arbovirus anti	Yeast growth inh	Yeast lifespan up	Efa HMGR inh	Measles CPE	Rad51 HR inh
O=C1c2cc([N+](=O)[O-])cc3cc([N+](=O)[O-])cc(c23)C(=O)N1c1ccccn1	-24	-16	32*	-1	6	x
Cc1ccc(NC(=O)CSCC(N)=O)cc1C	-1	20	-2	-5	40*	-10
CC(=O)N(Cc1cccs1)Cc1cc2cc(C)c(C)cc2nc1Cl	-10	x	x	-1	x	0
CCCC(=O)NC(=S)Nc1cccc(Cl)c1N1CCCCC1	-28	-26	2	-2	4	0
O=C(O)c1ccc(NC(=S)Nc2ccccc2)cc1	-4	17	37*	-2	5	2
CCn1c(CSCc2ccc(F)cc2)nnc1SCC(=O)N1CCN(c2ccccc2)CC1	1	-4	-7	-6	5	11
CCC/C=C(\CCC)C(NC(=O)CCc1ccccc1)c1ccc(C(F)(F)F)cc1 (configuration not stated)	x	x	x	x	x	-15
COc1cccc(C(=O)Nc2cccc(C(=O)NC3=NN(c4c(Cl)cc(Cl)cc4Cl)C(=O)C3)c2)c1	34*	-58	x	1	18	3
Cc1ccccc1-n1ncc(C(C)NC(=O)c2ccccc2)c1C (configuration not stated)	-3	x	x	-1	x	5
CCOC(=O)c1ccccc1NC(=O)CSc1nnc(COc2ccccc2)n1CC	23	-46	-3	0	53*	1
O=[N+]([O-])c1cc(-c2nc3nc4ccccc4nc3n2CCc2ccccc2)cc([N+](=O)[O-])c1	-4	-26	11	0	4	11
COc1ccc(Cl)cc1NC(=O)Cn1cccc1	-3	-14	-6	1	34*	4
C=CCN(CC=C)C(=S)NC(=O)Cc1cccc2ccccc12	56*	x	x	4	x	-1
CCc1ccc(C(CC(=O)c2ccc(Cl)cc2)C(=O)O)cc1 (configuration not stated)	7	-69	31*	3	20	0
COc1nc(OC)nc(N2CCC(C(=O)NC3CC3)CC2)n1	1	x	x	-2	x	9
NC(=O)c1c(NC(=O)Cc2cccs2)sc2c1CCC2	-8	-43	-11	-9	45*	2
COC(=O)CSc1nnc(CNS(=O)(=O)c2ccc(Cl)cc2)n1C	7	9	-6	-1	37*	4
Cc1[nH]nc2c1C(c1cc(Br)cs1)C(C#N)=C(N)O2 (configuration not stated)	-17	-40	1	-2	6	16
Cc1ccccc1NC(=O)c1ccc(CN(c2ccccc2)S(=O)(=O)c2ccccc2)cc1	-3	-26	5	-4	4	x
O=C(COC(=O)CCN1C(=O)c2ccccc2C1=O)Nc1ccc(S(=O)(=O)N2CCCC2)cc1	-4	-49	-5	1	2	4
CCOC(=O)c1cccc(NC(=O)CSc2nnc(COc3ccccc3)n2CC)c1	0	-33	-6	4	3	0
O=C(O)c1ccccc1Nc1cccc(C(F)(F)F)c1	38*	18	-2	-2	32	-8
CSc1nc(N)nc(-c2cccs2)c1C#N	-14	3	-25	1	17	0
CCN1/C(=N\N)c2cccc3cccc1c23	1	x	x	-1	x	-19
CC1(C)CC(CC(=O)Nc2ccc([N+](=O)[O-])cc2)C(=O)O1 (configuration not stated)	5	-26	-6	-1	35*	3
SMILES	Arbovirus anti	Yeast growth inh	Yeast lifespan up	Efa HMGR inh	Measles CPE	Rad51 HR inh
Cc1nn2c(-c3ccco3)nnc2c2ccccc12	-5	88*	-12	-5	1	6
CCOC(=O)CSC1=NC(=O)/C(=C\c2ccc(Cl)cc2)S1	12	3	-3	1	3	-47
COc1ccc(NC(=O)C2CCC(CNS(=O)(=O)c3cccs3)CC2)cc1 (configuration not stated)	13	x	x	-7	x	29
COc1ccc(NC(=O)C2CCCN2S(=O)(=O)c2cccc3cccnc23)c(OC)c1 (configuration not stated)	2	98*	-12	-5	20	10
COc1ccc(-c2cc(-n3c(C(F)(F)F)nc4ccccc43)n(CCC#N)n2)cc1	3	0	-17	13*	8	1
C=C(C)COc1ccc(-c2[nH]ncc2Oc2ccccc2OC)c(O)c1	-29	79*	-7	-6	10	4
CCOC(=O)c1cc([N+](=O)[O-])c([N+](=O)[O-])cc1NC(C)=O	-34	99*	-12	4	0	-40
